Source: ChEMBL document CHEMBL4190373, “Tumor Targeting with Novel Pyridyl 6-Substituted Pyrrolo[2,3- d]Pyrimidine Antifolates via Cellular Uptake by Folate Receptor α and the Proton-Coupled Folate Transporter and Inhibition of De Novo Purine Nucleotide Biosynthesis” (J Med Chem, 2018)
pIC50, pKi: −log10 of the molar value. Activity calls are given as the source filed them. The rule behind the calls is not given here.

Experiments:
[1] = test system: IGROV-1; experiment: Antiproliferative activity against human IGROV1 cells expressing human FR-alpha/PCFT assessed as reduction in cell viability measured after 96 hrs in presence of folic acid by Cell-Titer Blue assay; type: functional, cell-based; conditions: IGROV-1, 96 h
How it was run: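 IGROV1 growth inhibition in folate-free RPMI 1640 with 10% dialyzed FBS, 2 nM leucovorin and 2 mM L-glutamine, with 200 nM folic acid added to block FR-mediated uptake. Drug present continuously up to 1000 nM for up to 96 h. Readout by CellTiter-Blue fluorescence.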

[2] = target: T1, Proton-coupled folate transporter (Homo sapiens) (UniProt Q96NT5); experiment: Inhibition of [3H]MTX uptake at human PCFT expressed in Chinese hamster R2/PCFT4 cells at 10 uM at pH 6.8 by scintillation counting method relative to control; type: cell-based
T1 sequence (whole entry): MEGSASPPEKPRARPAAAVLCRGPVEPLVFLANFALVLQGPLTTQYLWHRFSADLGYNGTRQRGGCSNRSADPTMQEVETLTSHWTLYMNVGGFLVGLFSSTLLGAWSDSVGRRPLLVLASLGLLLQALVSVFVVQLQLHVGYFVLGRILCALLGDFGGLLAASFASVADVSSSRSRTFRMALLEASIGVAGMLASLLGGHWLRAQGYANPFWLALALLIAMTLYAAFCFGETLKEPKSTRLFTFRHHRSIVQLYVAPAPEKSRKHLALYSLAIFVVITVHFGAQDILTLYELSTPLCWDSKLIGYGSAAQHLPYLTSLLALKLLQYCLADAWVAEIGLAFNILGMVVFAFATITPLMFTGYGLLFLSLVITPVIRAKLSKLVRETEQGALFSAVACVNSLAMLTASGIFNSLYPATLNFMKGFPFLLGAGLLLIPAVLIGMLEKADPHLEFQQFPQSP
How it was run: (§1)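 Buffers: MES-buffered saline pH 5.5 or HEPES-buffered saline pH 6.8, with 1 or 10 µM inhibitor. Quenched with ice-cold DPBS, counted by scintillation, normalized to protein and untreated controls. Mean ± SE, 3 experiments.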

[3] = target: T1, Proton-coupled folate transporter (Homo sapiens); experiment: Inhibition of [3H]MTX uptake at human PCFT expressed in Chinese hamster R2/PCFT4 cells at 10 uM at pH 5.5 by scintillation counting method relative to control; type: cell-based; how it was run: as §1
[4] = target: Folate receptor alpha (Homo sapiens) (UniProt P15328); experiment: Displacement of [3H]folic acid from human FR-alpha receptor expressed in Chinese hamster RT16 cells measured after 15 mins; type: cell-based
How it was run: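 RT16 (FRα) or D4 (FRβ) CHO cells, ~5 x 10^6 per dish, stripped of bound folate with pH 3.5 acetate buffer. Then incubated in HEPES-buffered saline pH 7.4 with 50 nM [3H]folic acid ± unlabeled ligand 1-1000 nM. Bound label normalized to protein. […] Mean ± SE, 3 experiments.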

[5] = target: T1, Proton-coupled folate transporter (Homo sapiens); conditions: 1 uM
[6] = target: T1, Proton-coupled folate transporter (Homo sapiens); experiment: Inhibition of [3H]MTX uptake at human PCFT expressed in Chinese hamster R2/PCFT4 cells at 1 uM at pH 5.5 by scintillation counting method relative to control; type: cell-based; how it was run: as §1
[7] = Cytotoxicity in RFC-null Chinese hamster R2 cells assessed as reduction in cell viability measured after 96 hrs by Cell-Titer Blue assay; type: cell-based; conditions: Cricetulus griseus, R2, 96 h
How it was run: (§2)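 CHO sublines expressing human PCFT (R2/PCFT4) or RFC (PC43-10), transporter-null R2, and empty-vector R2(VC). Continuous drug up to 1000 nM, up to 96 h, CellTiter-Blue fluorescence.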

[8] = Growth inhibition of Chinese hamster R2(VC) cells after 96 hrs celltiter-blue assay; conditions: Cricetulus griseus; how it was run: as §2
[9] = test system: KB; experiment: Antiproliferative activity against human KB cells expressing human RFC/FR-alpha/PCFT assessed as reduction in cell viability measured after 96 hrs in presence of folic acid by Cell-Titer Blue assay; type: functional, cell-based
[10] = test system: KB; experiment: Antiproliferative activity against human KB cells expressing human RFC/FR-alpha/PCFT assessed as reduction in cell viability up to 1000 nM measured after 96 hrs in presence of AICA by Cell-Titer Blue assay; type: functional, cell-based
[11] = test system: IGROV-1; experiment: Antitumor activity against human IGROV1 cells xenografted in folate-deficient diet fed ICR SCID mouse assessed as tumor growth delay time at 150 mg/kg, iv administered every 2 days for 8 times starting on day 3 measured twice per week; type: functional
How it was run: (§3)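 Female SCID mice, 10 weeks, ~20 g. Fed folate-deficient or folate-replete diet from 14 days before bilateral s.c. IGROV1 tumor fragments (30-60 mg, trocar). […] Weighed daily, tumors measured twice weekly. Growth delay = T-C days to 1000 mg, median.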

[12] = test system: KB; experiment: Antiproliferative activity against human KB cells expressing human RFC/FR-alpha/PCFT assessed as reduction in cell viability up to 1000 nM measured after 96 hrs in presence of adenosine by Cell-Titer Blue assay; type: functional, cell-based
[13] = test system: KB; experiment: Antiproliferative activity against human KB cells expressing human RFC/FR-alpha/PCFT assessed as reduction in cell viability measured after 96 hrs by Cell-Titer Blue assay; type: functional, cell-based
[14] = test system: IGROV-1; experiment: Antiproliferative activity against human IGROV1 cells expressing human FR-alpha/PCFT assessed as reduction in cell viability measured after 96 hrs by Cell-Titer Blue assay; type: functional, cell-based; conditions: IGROV-1, 96 h
[15] = target: T2, Proton-coupled folate transporter (Homo sapiens, UniProt Q96NT5); experiment: Inhibition of [3H]MTX uptake at human PCFT expressed in Chinese hamster R2/PCFT4 cells at pH 5.5 measured after 2 mins by Dixon plot analysis; type: cell-based
T2 sequence (Q96NT5 whole entry): T1 sequence (whole entry)

[16] = test system: Mus musculus; experiment: Toxicity in folate-deficient diet fed ICR SCID mouse assessed as body weight loss at 150 mg/kg, iv administered every 2 days for 8 times starting on day 3 measured twice per week; type: organism-based; conditions: in vivo, 48 h; how it was run: as §3
[17] = test system: IGROV-1; experiment: Antitumor activity against human IGROV1 cells xenografted in high folate diet fed ICR SCID mouse assessed as tumor growth inhibition at 150 mg/kg, iv administered every 2 days for 8 times starting on day 3 measured twice per week; type: functional, organism-based; how it was run: as §3
[18] = test system: IGROV-1; experiment: Antitumor activity against human IGROV1 cells xenografted in folate-deficient diet fed ICR SCID mouse assessed as tumor growth inhibition at 150 mg/kg, iv administered every 2 days for 8 times starting on day 3 measured twice per week up to 49 days; type: functional, organism-based; how it was run: as §3
[19] = test system: KB; experiment: Antiproliferative activity against human KB cells expressing human RFC/FR-alpha/PCFT assessed as reduction in cell viability up to 1000 nM measured after 96 hrs in presence of thymidine by Cell-Titer Blue assay; type: functional, cell-based
[20] = target: Folate receptor beta (Homo sapiens) (UniProt P14207); experiment: Displacement of [3H]folic acid from human FR-beta receptor expressed in Chinese hamster D4 cells measured after 15 mins; type: cell-based
[21] = target: T3, Trifunctional purine biosynthetic protein adenosine-3 (Homo sapiens, UniProt P22102); experiment: Inhibition of GARFTase in human KB cells assessed as decrease in [14C]formyl GAR accumulation preincubated for 30 mins followed by [14C]glycine addition measured after 15 hrs in presence of azaserine by ion-exchange chromatographic assay; type: cell-based
T3 sequence (P22102 whole entry): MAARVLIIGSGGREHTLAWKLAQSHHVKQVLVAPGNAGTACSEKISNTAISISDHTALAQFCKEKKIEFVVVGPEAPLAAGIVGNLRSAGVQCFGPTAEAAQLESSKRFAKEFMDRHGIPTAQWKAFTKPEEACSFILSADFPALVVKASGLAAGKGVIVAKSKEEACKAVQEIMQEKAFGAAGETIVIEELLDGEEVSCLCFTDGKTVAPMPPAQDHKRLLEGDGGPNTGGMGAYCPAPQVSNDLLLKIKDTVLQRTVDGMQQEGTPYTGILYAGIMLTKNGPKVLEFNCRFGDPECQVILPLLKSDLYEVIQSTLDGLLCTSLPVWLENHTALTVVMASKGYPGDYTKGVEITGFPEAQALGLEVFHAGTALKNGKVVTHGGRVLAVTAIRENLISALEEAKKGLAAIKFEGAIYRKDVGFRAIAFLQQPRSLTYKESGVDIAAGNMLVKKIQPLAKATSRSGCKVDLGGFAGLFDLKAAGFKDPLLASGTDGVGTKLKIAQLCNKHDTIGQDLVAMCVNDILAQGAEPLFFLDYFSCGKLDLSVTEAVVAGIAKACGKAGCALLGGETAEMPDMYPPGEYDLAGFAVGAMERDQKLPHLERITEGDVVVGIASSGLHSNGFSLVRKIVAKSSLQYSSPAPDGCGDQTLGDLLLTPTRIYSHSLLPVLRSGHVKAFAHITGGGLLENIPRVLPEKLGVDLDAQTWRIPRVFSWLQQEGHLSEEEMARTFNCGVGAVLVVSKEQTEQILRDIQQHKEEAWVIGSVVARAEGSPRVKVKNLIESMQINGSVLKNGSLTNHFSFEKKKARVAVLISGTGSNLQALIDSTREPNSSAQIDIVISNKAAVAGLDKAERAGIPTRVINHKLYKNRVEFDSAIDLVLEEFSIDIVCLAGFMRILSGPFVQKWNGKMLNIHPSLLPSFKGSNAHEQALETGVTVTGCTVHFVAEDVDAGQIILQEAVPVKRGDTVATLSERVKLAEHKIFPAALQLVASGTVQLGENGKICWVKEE

[22] = target: T1, Proton-coupled folate transporter (Homo sapiens); experiment: Inhibition of [3H]MTX uptake at human PCFT expressed in Chinese hamster R2/PCFT4 cells at 1 to 10 uM at pH 5.5 to 6.8 by scintillation counting method; type: cell-based; how it was run: as §1
[23] = test system: Mus musculus; experiment: Toxicity in folate-deficient diet fed ICR SCID mouse assessed as body weight loss at […], iv administered every 4 days for 4 times starting on day 3 measured twice per week; conditions: in vivo
[24] = test system: IGROV-1; experiment: Antitumor activity against human IGROV1 cells xenografted in folate-deficient diet ICR SCID mouse assessed as tumor growth delay time at […], iv administered every 4 days for 4 times starting on day 3 measured twice per week

Chain of Folate receptor alpha (Homo sapiens) (P15328 25-234 limits assumed): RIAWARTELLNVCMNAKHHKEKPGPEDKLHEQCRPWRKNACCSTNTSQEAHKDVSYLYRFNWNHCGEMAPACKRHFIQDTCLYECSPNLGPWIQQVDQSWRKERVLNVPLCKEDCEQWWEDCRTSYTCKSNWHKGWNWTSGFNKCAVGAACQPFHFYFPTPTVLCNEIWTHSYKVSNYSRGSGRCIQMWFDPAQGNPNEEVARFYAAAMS
Chain of Folate receptor beta (Homo sapiens) (P14207 17-230 limits assumed): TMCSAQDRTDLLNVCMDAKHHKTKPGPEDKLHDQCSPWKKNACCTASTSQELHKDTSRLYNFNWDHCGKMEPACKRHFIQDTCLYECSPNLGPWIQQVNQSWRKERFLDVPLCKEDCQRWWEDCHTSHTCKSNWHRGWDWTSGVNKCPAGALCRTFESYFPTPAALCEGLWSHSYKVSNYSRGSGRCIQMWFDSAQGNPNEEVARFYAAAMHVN

Nc1nc2[nH]c(CCCCc3ccc(C(=O)N[C@@H](CCC(=O)O)C(=O)O)cc3)cc2c(=O)[nH]1
pIC50 [1]: < 6.00 | inhibition [2]: 35% | inhibition [3]: > 90% | inhibition [4]: Active | inhibition [5]: 0% | inhibition [6]: 50% | pIC50 [7]: < 6.00 | pIC50 [8]: < 6.00 | pIC50 [9]: < 6.00

Nc1nc2[nH]c(CCCCc3ccc(C(=O)N[C@@H](CCC(=O)O)C(=O)O)nc3)cc2c(=O)[nH]1
pIC50 [1]: 6.07 | Activity [10]: inactive | inhibition [2]: 40% | inhibition [3]: > 90% | Time [11]: 45 days | Activity [12]: inactive | pIC50 [13]: 9.43 | inhibition [5]: 10% | pIC50 [14]: 9.17 | inhibition [6]: 70% | pKi [15]: 6.48 | Activity [16]: 5% | TGI [17]: inactive | pIC50 [7]: < 6.00 | pIC50 [8]: < 6.00 | pIC50 [9]: 6.43 | TGI [18]: Active | Activity [19]: Active

Nc1nc2[nH]c(CCC#Cc3ccc(C(=O)N[C@@H](CCC(=O)O)C(=O)O)nc3)cc2c(=O)[nH]1
pIC50 [13]: < 6.00 | pIC50 [7]: < 6.00 | pIC50 [8]: < 6.00 | pIC50 [9]: < 6.00

C#CCC(Cc1cnc2nc(N)nc(N)c2n1)c1ccc(C(=O)N[C@@H](CCC(=O)O)C(=O)O)cc1 (mixture of isomers) [PRALATREXATE]
pIC50 [7]: 6.09 | pIC50 [8]: < 6.00

Nc1nc2[nH]c(CCCCc3cccc(C(=O)N[C@@H](CCC(=O)O)C(=O)O)n3)cc2c(=O)[nH]1
Activity [10]: inactive | Activity [12]: inactive | pIC50 [13]: 6.18 | inhibition [4]: inactive | pIC50 [7]: < 6.00 | pIC50 [8]: < 6.00 | pIC50 [9]: < 6.00 | Activity [19]: Active | inhibition [20]: inactive

Nc1nc2[nH]c(CCC#Cc3ccc(C(=O)N[C@@H](CCC(=O)O)C(=O)O)cn3)cc2c(=O)[nH]1
pIC50 [13]: < 6.00 | pIC50 [7]: < 6.00 | pIC50 [8]: < 6.00 | pIC50 [9]: < 6.00

Nc1nc2[nH]c(CCCCc3ccc(C(=O)N[C@@H](CCC(=O)O)C(=O)O)cn3)cc2c(=O)[nH]1
Activity [10]: inactive | Activity [12]: inactive | pIC50 [13]: 7.76 | inhibition [4]: Active | pIC50 [21]: 8.32 | pIC50 [7]: < 6.00 | pIC50 [8]: < 6.00 | pIC50 [9]: < 6.00 | Activity [19]: Active | inhibition [20]: Active

CN(Cc1cnc2nc(N)nc(N)c2n1)c1ccc(C(=O)N[C@@H](CCCNC(=O)c2ccccc2C(=O)O)C(=O)O)cc1
inhibition [22]: inactive

CN(Cc1cnc2nc(N)nc(N)c2n1)c1ccc(C(=O)N[C@@H](CCC(=O)O)C(=O)O)cc1 [METHOTREXATE]
pIC50 [8]: < 6.00

Nc1nc2[nH]c(CCC#Cc3cccc(C(=O)N[C@@H](CCC(=O)O)C(=O)O)n3)cc2c(=O)[nH]1
pIC50 [13]: < 6.00 | pIC50 [7]: < 6.00 | pIC50 [8]: < 6.00 | pIC50 [9]: < 6.00

Nc1nc2[nH]cc(CCc3ccc(C(=O)N[C@@H](CCC(=O)O)C(=O)O)cc3)c2c(=O)[nH]1 [PEMETREXED]
inhibition [2]: 75% | inhibition [5]: 40% | Activity [23]: 14% | inhibition [6]: 85% | Time [24]: 0 days | pIC50 [7]: 6.07
